# ChEMBL document CHEMBL1124216, “A novel class of potential central nervous system agents. 3-Phenyl-2-(1-piperazinyl)-5H-1-benzazepines” (1988)
# How the values were obtained:
# Format in all cases: functional
# Mus musculus [1] = assay: Antiexploratory activity (EXPL) of mice determined by an antimex activity meter,100 mg/kg of dose was administered perorally; No inhibition
# Mus musculus [2] = assay: Antimaximal electroshock seizure (MES) activity in mice after peroral administration of 10 mg/kg of compound; 0/5; details: route oral
# Mus musculus [3] = assay: Antitremorine activity(TRM) of mice after peroral administration of 10 mg/kg of compound; No inhibition; details: route oral
# Mus musculus [4] = assay: Antimaximal electroshock seizure activity was determined in mice when administered perorally; details: po
# Mus musculus [5] = assay: Antimaximal electroshock seizure (MES) activity in mice after peroral administration of 100 mg/kg of compound; 4/5; details: route oral
# Mus musculus [6] = assay: Antipentylene tetrazole activity was determined in mice when administered perorally; details: po
# Summary of the method: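 Groups of five male Std-ddY mice received compound orally in 0.5% tragacanth, then pentylenetetrazole 175 mg/kg ip. Blockade of the tonic extensor component scored as anticonvulsant. ED50 was the dose protecting 50% of animals (Litchfield-Wilcoxon).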
# Mus musculus [7] = assay: Antireserpine activity (RES) of mice after peroral administration of 100 mg/kg of compound; No inhibition; details: route oral
# Mus musculus [8] = assay: Antitremorine activity(TRM) of mice after peroral administration of 100 mg/kg of compound; details: route oral
# Mus musculus [9] = assay: Antimaximal electroshock seizure (MES) activity in mice after peroral administration of 100 mg/kg of compound; 5/5; details: route oral
# Mus musculus [10] = assay: Antiexploratory activity (EXPL) of mice determined by an antimex activity meter,100 mg/kg of dose was administered perorally
# Mus musculus [11] = assay: Antitremorine activity(TRM) of mice after peroral administration of 100 mg/kg of compound; Moderate inhibition (51-71%); details: route oral
# Mus musculus [12] = assay: Exploratory activity of mice determined by an antimex activity meter, when administered perorally; details: po
# Summary of the method: (§1)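 Male Std-ddY mice (20-25 g), five per dose; compound in 0.5% aqueous tragacanth given orally. Two hours later each mouse placed in an Animex activity meter cage and locomotor activity counted for 3 min. Mean suppression expressed as percent inhibition of control; ED50 by Litchfield-Wilcoxon.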
# Mus musculus [13] = assay: Exploratory activity of mice determined by an antimex activity meter, 50 mg/kg of dose was administered perorally; details: Mus musculus, po; summary of the method: as §1
# Mus musculus [14] = assay: (§2) 3,4 -Dihydroxy phenylacetic acid (DOPAC) levels in mouse brain at 10 mg/kg dose.
# Summary of the method: (§3)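 Male Std-ddY mice, 20-25 g, dosed orally with compound in 0.5% aqueous tragacanth. DOPAC was measured fluorometrically after purification by column chromatography on Sephadex G-10 and QAE-Sephadex. Brains from five mice per compound were pooled for each determination.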
# Mus musculus [15] = assay: Antireserpine activity (RES) of mice after peroral administration of 50 mg/kg of compound; No inhibition; details: route oral
# Canis familiaris [16] = assay: Inhibition of apomorphine induced emesis in dogs when administered perorally; details: Canis lupus familiaris, po
# Summary of the method: (§4)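 Beagle dogs (10-15 kg), groups of three, given compound po in a gelatin capsule; 2 h later apomorphine hydrochloride 0.3 mg/kg sc. Vomiting counted for 1 h; mean inhibition as percent of control. ED50 is the dose giving 50% inhibition of emesis, by Litchfield-Wilcoxon.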
# Mus musculus [17] = assay: (§5) 3,4 -Dihydroxy phenylacetic acid (DOPAC) levels in mouse brain at 50 mg/kg dose.; summary of the method: as §3
# Rattus norvegicus [18] = assay: Inhibition of self-stimulation response in rats when administered perorally.; details: po
# Summary of the method: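 Male Wistar HLA rats (300-400 g) with chronic electrodes in the lateral posterior hypothalamus, lever-pressing steadily at 50-100/min. Self-stimulation counted for 10 min before and 2 h after oral dosing. ED50 is the dose causing ≥50% rate inhibition in half the rats (Litchfield-Wilcoxon).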
# Mus musculus [19] = assay: The homovanillic acid (HVA) levels in mouse brain at 50 mg/kg of dose.
# Summary of the method: (§6)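 Mice dosed orally in 0.5% aqueous tragacanth; brains of five mice per compound pooled. Homovanillic acid measured in brain extracts and reported as brain level.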
# Mus musculus [20] = assay: Concentration of compound that causes catalepsy in the mice when administered perorally; details: po
# Summary of the method: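 Male Std-ddY mice were dosed orally, vehicle 0.5% aqueous tragacanth. At 2 h, forepaws were placed on a rod 4.5 cm high. Failure to remove the paws within 30 s in three successive trials was scored cataleptic. ED50 was the dose giving catalepsy in 50% of mice (Litchfield-Wilcoxon).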
# Canis familiaris [21] = assay: Inhibition of apomorphine induced emesis in dogs at 1 mg/kg of dose.; details: Canis lupus familiaris; summary of the method: as §4
# Mus musculus [22] = assay: Concentration of compound that causes ptosis in the mice when administered perorally; details: po
# Summary of the method: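 Five male Std-ddY mice per group were dosed orally in 0.5% aqueous tragacanth. At 2 h, eyelid closure was scored macroscopically (8 open to 0 fully closed). Group mean scores formed a dose-response curve. ED50 was the dose reducing the mean score to 50%.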
# Mus musculus [23] = assay: Antiexploratory activity (EXPL) of mice determined by an antimex activity meter, 50 mg/kg of dose was administered perorally; potent inhibition; details: route oral
# Mus musculus [24] = assay: Antiexploratory activity (EXPL) of mice determined by an antimex activity meter, 10 mg/kg of dose was administered perorally; Slight inhibition (31-50%); details: route oral
# Mus musculus [25] = assay: Exploratory activity of mice determined by an antimex activity meter, 10 mg/kg of dose was administered perorally; details: route oral
# Mus musculus [26] = assay: The homovanillic acid (HVA) levels in mouse brain at 10 mg/kg of dose.; summary of the method: as §6
# Mus musculus [27] = assay: Inhibition of conditioned avoidance response in mice when administered perorally; details: po
# Summary of the method: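 One-way active avoidance in male Std-ddY mice in a dark/light two-compartment box. Mice trained to move to the lit side on a warning stimulus to escape floor shock; groups of 10 avoiding at >80% in 10 trials. Compound po in 0.5% tragacanth. ED50 is the dose halving avoidance rate (Litchfield-Wilcoxon).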
# Mus musculus [28] = assay: Antiexploratory activity (EXPL) of mice determined by an antimex activity meter, 100 mg/kg of dose was administered perorally; details: route oral
# Mus musculus [29] = assay: Antimaximal electroshock seizure (MES) activity in mice after peroral administration of 100 mg/kg of compound; 0/5; details: route oral
# Mus musculus [30] = assay: Antitremorine activity(TRM) of mice after peroral administration of 100 mg/kg of compound; No inhibition; details: route oral
# Mus musculus [31] = assay: Antiexploratory activity (EXPL) of mice determined by an antimex activity meter, 50 mg/kg of dose was administered perorally; No inhibition; details: route oral
# Mus musculus [32] = assay: Antireserpine activity (RES) of mice after peroral administration of mg/kg of compound; Slight inhibition (31-50%)
# Mus musculus [33] = assay: Antireserpine activity (RES) of mice after peroral administration of 100 mg/kg of compound; Moderate inhibition (51-71%); details: route oral
# Mus musculus [34] = assay: The homovanillic acid (HVA)levels in mouse brain at 10 mg/kg of dose.
# Summary of the method: (§7)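 Male Std-ddY mice (20-25 g) dosed orally with compound in 0.5% aqueous tragacanth (solution or suspension). Brain homovanillic acid (HVA) determined by a published method. Brains from five mice per compound pooled for one determination.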
# Mus musculus [35] = assay: The homovanillic acid (HVA)levels in mouse brain at 50 mg/kg of dose.; summary of the method: as §7
# Mus musculus [36] = assay: Antiexploratory activity (EXPL) of mice determined by an antimex activity meter, when administered perorally; details: po
# Summary of the method: (§8)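 Male Std-ddY mice (20-25 g), five per dose, given compound orally in 0.5% aqueous tragacanth. Two hours later each mouse was placed in the activity-meter cage and locomotor activity was counted for 3 min. Suppression is expressed as percent inhibition of control. ED50 (dose giving 50% inhibition) calculated by Litchfield-Wilcoxon.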
# Mus musculus [37] = assay: as §2; remark: listed apart in the source
# Summary of the method: (§9)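 Male Std-ddY mice (20-25 g) dosed orally with compound dissolved or suspended in 0.5% aqueous tragacanth. DOPAC measured fluorometrically after purification by column chromatography on Sephadex G-10 and QAE-Sephadex. Brains from five mice per compound pooled for the determination.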
# Canis familiaris [38] = assay: Inhibition of apomorphine induced emesis in dogs at 2 mg/kg of dose.; details: Canis lupus familiaris; summary of the method: as §4
# Mus musculus [39] = assay: as §5; summary of the method: as §9; remark: listed apart in the source
# Mus musculus [40] = assay: Antiexploratory activity (EXPL) of mice determined by an antimex activity meter, 50 mg/kg of dose was administered perorally; details: route oral; summary of the method: as §8
# Rattus norvegicus [41] = assay: Inhibition of self stimulation response in rats when administered perorally.; details: po
# Summary of the method: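 Male Wistar HLA rats (300-400 g) with chronic electrodes implanted in the lateral posterior hypothalamus; only rats lever-pressing steadily at 50-100/min were used. Compound given po in 0.5% tragacanth. Self-stimulation counted for 10 min before and 2 h after dosing. ED50 is the dose giving ≥50% rate inhibition in 50% of rats (Litchfield-Wilcoxon).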
# Mus musculus [42] = assay: Antiexploratory activity (EXPL) of mice determined by an antimex activity meter, 10 mg/kg of dose was administered perorally; details: route oral; summary of the method: as §8
smiles,measurement,setting,value
CCN1CCN(C2=Nc3ccc(C)cc3CC=C2c2ccccc2)CC1.Cl.Cl,Inhibition,Mus musculus [1],<30%
same,Activity,Mus musculus [2],0
same,inhibition in vivo at 10 mg/kg,Mus musculus [3],< 30%
same,ED50,Mus musculus [4],70.2 mg/kg
same,Activity,Mus musculus [5],4
same,ED50,Mus musculus [6],32.3 mg/kg
same,inhibition in vivo at 100 mg/kg,Mus musculus [7],< 30%
same,inhibition in vivo at 100 mg/kg,Mus musculus [8],> 71%
CCc1ccc2c(c1)CC=C(c1ccccc1)C(N1CCN(CCO)CC1)=N2.Cl.Cl,Activity,Mus musculus [9],5
same,Inhibition,Mus musculus [10],<30%
same,inhibition in vivo at 100 mg/kg,Mus musculus [11],51%
same,Activity,Mus musculus [2],0
same,inhibition in vivo at 100 mg/kg,Mus musculus [7],< 30%
CN1CCN(C2=Nc3ccccc3CC=C2c2ccc(F)cc2)CC1.Cl.Cl,ED50,Mus musculus [12],8.15 mg/kg
same,inhibition in vivo at 50 mg/kg,Mus musculus [13],79.3%
same,Control,Mus musculus [14],188%
same,inhibition in vivo at 50 mg/kg,Mus musculus [15],< 30%
same,ED50,Canis familiaris [16],0.28 mg/kg
same,Control,Mus musculus [17],306%
same,ED50,Rattus norvegicus [18],4.05 mg/kg
same,Control,Mus musculus [19],400%
same,ED50,Mus musculus [20],21.5 mg/kg
same,inhibition in vivo at 1 mg/kg,Canis familiaris [21],100%
same,ED50,Mus musculus [22],61 mg/kg
same,inhibition in vivo at 50 mg/kg,Mus musculus [23],> 70%
same,inhibition in vivo at 10 mg/kg,Mus musculus [24],31%
same,inhibition in vivo at 10 mg/kg,Mus musculus [25],43.3%
same,Control,Mus musculus [26],197%
same,ED50,Mus musculus [27],14.6 mg/kg
Cl.Cl.OCCN1CCN(C2=Nc3ccc(F)cc3CC=C2c2ccccc2)CC1,inhibition in vivo at 100 mg/kg,Mus musculus [28],> 71%
same,Activity,Mus musculus [29],0
same,ED50,Mus musculus [4],> 500 mg/kg
same,ED50,Mus musculus [6],> 500 mg/kg
same,inhibition in vivo at 100 mg/kg,Mus musculus [7],< 30%
same,inhibition in vivo at 100 mg/kg,Mus musculus [30],< 30%
Cl.Cl.OCCN1CCN(C2=Nc3ccccc3CC=C2c2cccc(Cl)c2)CC1,inhibition in vivo at 50 mg/kg,Mus musculus [31],< 30%
same,Inhibition,Mus musculus [32],31%
same,Activity,Mus musculus [29],0
CN1CCN(C2=Nc3ccccc3CC=C2c2cccc(Cl)c2)CC1.Cl.Cl,inhibition in vivo at 50 mg/kg,Mus musculus [31],< 30%
same,inhibition in vivo at 100 mg/kg,Mus musculus [33],51%
same,Activity,Mus musculus [29],0
CN(C)CCCN1c2ccccc2Sc2ccc(Cl)cc21 [CHLORPROMAZINE],Control % at 10 mg/kg,Mus musculus [34],203%
same,Control % at 50 mg/kg,Mus musculus [35],304%
same,ED50,Canis familiaris [16],4.53 mg/kg
same,ED50,Mus musculus [36],8.26 mg/kg
same,ED50,Mus musculus [20],7.81 mg/kg
same,ED50,Mus musculus [22],24.9 mg/kg
same,Control % at 10 mg/kg,Mus musculus [37],232%
same,inhibition in vivo at 2 mg/kg,Canis familiaris [38],22.2%
same,Control % at 50 mg/kg,Mus musculus [39],303%
same,inhibition in vivo at 50 mg/kg,Mus musculus [40],90.1%
same,ED50,Rattus norvegicus [41],6.68 mg/kg
same,inhibition in vivo at 10 mg/kg,Mus musculus [42],46.3%
same,ED50,Mus musculus [27],5.59 mg/kg
CN1CCN(C2=Nc3cc(Cl)ccc3Nc3ccccc32)CC1 [CLOZAPINE],Control % at 10 mg/kg,Mus musculus [34],106%
same,Control % at 50 mg/kg,Mus musculus [35],274%
same,ED50,Canis familiaris [16],12.6 mg/kg
same,ED50,Mus musculus [36],8.45 mg/kg
same,ED50,Mus musculus [20],> 100 mg/kg
same,inhibition in vivo at 1 mg/kg,Canis familiaris [21],27.4%
same,ED50,Mus musculus [22],15.8 mg/kg
same,Control % at 10 mg/kg,Mus musculus [37],128%
same,Control % at 50 mg/kg,Mus musculus [39],324%
same,inhibition in vivo at 50 mg/kg,Mus musculus [40],87.8%
same,ED50,Rattus norvegicus [41],77.1 mg/kg
same,inhibition in vivo at 10 mg/kg,Mus musculus [42],50.6%
same,ED50,Mus musculus [27],9.68 mg/kg
